Assay results taken from ChEMBL document CHEMBL5370536, “Design, synthesis, and biological activity of dual monoamine oxidase A and heat shock protein 90 inhibitors, N-Methylpropargylamine-conjugated 4-isopropylresorcinol for glioblastoma” (Eur J Med Chem, 2023).
pIC50: −log10 of the molar value. Calls of active or inactive are those of the source. The calls are words filed in the database; no cut-off is given here.

Assays:
[1] = Antiproliferative activity against mouse GL26 cells assessed as inhibition of cell growth measured after 48 hrs by MTT assay; type: functional, cell-based; conditions: GL26, 48 h
In short: (§1)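 Cells plated at 5×10³ per well 24 h before compound and grown in DMEM with 10% FBS at 37°C, 5% CO₂. After 48 h exposure, the medium was replaced with 0.5 mg/mL MTT for 3 h. Formazan was dissolved in DMSO and read at 570 nm.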

U-251 [2] = assay: Downregulation of Akt phosphorylation expression at Ser 473 residues in human Temozolomide-resistant U-251 cells at 0.1 to 3 uM incubated for 24 hrs by Western blot analysis; type: functional, cell-based; conditions: dose 0.1-3 µM
In short: (§2)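 GL26 and U251R cells were seeded at 3 × 10⁵ per well 24 h ahead, then treated in compound-containing medium for 24 h. Cells were washed twice in ice-cold PBS and lysed in RIPA buffer (150 mM NaCl, 1% Triton X-100, 0.5% deoxycholate, 0.1% SDS, 50 mM Tris pH 8.0) plus protease inhibitors. Lysate was cleared at 4°C, protein was quantified by BCA, and western blotting followed.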

GL26 [3] = assay: Antitumor activity against mouse GL26 cells xenografted in C57BL/6J mouse model assessed as tumor growth inhibition at 10 mg/kg, ip administered daily for 14 days by caliper method; conditions: time 14.0 day
GL26 [4] = assay: Downregulation of IFN-gamma induced PD-L1 expression in mouse GL26 cells at 20 uM incubated for 24 hrs by flow cytometry analysis; type: functional, cell-based
In short: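 GL26 cells were seeded at 3.6 × 10⁵ per well and exposed to compound, with or without 10 ng/mL IFN-γ, for 24 h. Cells were stained with goat anti-PD-L1 for 1 h, then FITC donkey anti-goat for 1 h. Surface FITC was read by flow cytometry, and MFI was normalized to the secondary-only control as an MFI ratio.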

GL26 [5] = assay: Downregulation of Akt phosphorylation expression at Ser 473 residues in mouse GL26 cells at 0.1 to 3 uM incubated for 24 hrs by Western blot analysis; type: functional, cell-based; conditions: dose 0.1-3 µM; in short: as §2
[6] = biological target: T1, Amine oxidase [flavin-containing] A (Mus musculus, UniProt Q64133); assay: Inhibition of MAO A in mouse GL26 cells preincubated for 20 mins followed by 14C-labeled 5-hydroxytryptamine addition and measured after 20 mins by scintillation counter analysis; type: cell-based
T1 sequence (Q64133 whole entry): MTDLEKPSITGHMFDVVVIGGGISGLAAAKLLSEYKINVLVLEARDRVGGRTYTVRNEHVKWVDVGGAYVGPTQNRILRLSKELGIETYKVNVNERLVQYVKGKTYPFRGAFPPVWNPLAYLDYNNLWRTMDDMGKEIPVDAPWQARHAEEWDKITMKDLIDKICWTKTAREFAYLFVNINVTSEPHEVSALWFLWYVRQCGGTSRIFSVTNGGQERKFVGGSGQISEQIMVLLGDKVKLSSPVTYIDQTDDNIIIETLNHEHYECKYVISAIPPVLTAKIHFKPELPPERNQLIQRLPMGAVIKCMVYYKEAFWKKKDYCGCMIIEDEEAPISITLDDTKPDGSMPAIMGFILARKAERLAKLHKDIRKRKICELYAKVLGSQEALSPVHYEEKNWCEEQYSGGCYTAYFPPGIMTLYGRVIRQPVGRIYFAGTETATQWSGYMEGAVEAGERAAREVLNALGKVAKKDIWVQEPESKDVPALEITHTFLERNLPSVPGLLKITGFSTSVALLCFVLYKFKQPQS

U-251 [7] = assay: Antiproliferative activity against human Temozolomide-resistant U-251 cells assessed as inhibition of cell growth measured after 48 hrs by MTT assay; type: functional, cell-based; conditions: U-251, 48 h; in short: as §1
[8] = biological target: Heat shock protein HSP 90-alpha (Homo sapiens, UniProt P07900); assay: Inhibition of human recombinant HSP90alpha preincubated for 30 mins followed by FITC-GM addition and mesured after 3 hrs by fluorescence polarization assay

Q: With `C#CCN(C)CCCOc1ccc(Cl)cc1Cl` [CLORGILINE] as the compound, how does the pIC50 [1] read?
A: < 4.00

Q: What about the Activity (U-251 [2]) of the same compound?
A: Active

Q: And the Activity (GL26 [3])?
A: inactive

Q: And the Activity (GL26 [4])?
A: Active

Q: And the Activity (GL26 [5])?
A: Active

Q: With `C#CCN(C)CCCOc1cccc(NC(=O)c2cc(C(C)C)c(O)cc2O)c1Cl` as the compound, how does the pIC50 [6] read?
A: 5.63

Q: With `C#CCN(C)CCCOc1cccc(N(CC)C(=O)c2cc(C(C)C)c(O)cc2O)c1Cl` as the compound, how does the pIC50 [6] read?
A: 5.64

Q: With `C#CCN(C)CCCOc1ccc(NC(=O)c2cc(C(C)C)c(O)cc2O)cc1Cl` as the compound, how does the pIC50 [1] read?
A: < 5.00

Q: And the pIC50 [6]?
A: 6.96

Q: What about the pIC50 (U-251 [7]) of the same compound?
A: < 5.00

Q: And the pIC50 [8]?
A: < 5.00
